Rows were chosen to be rich in hits. Some 3.7% of all compounds tested hit in one or more screens of this group.
KCNK9 block: inhibitors of human KCNK9 two-pore domain potassium channel; actives 1.2% (n = 310,000); Q9NPC2; HEK293 KCNK9, FluxOR thallium flux fluorescence; stronger effect = lower value; B-score at 10 µM;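 active means ratio B-score over 3 SD below the library mean, with starting fluorescence within 5 SD of its mean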;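 further: negative B-score means less thallium flux so channel inhibition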
KCNQ1 act: potentiators or activators of human KCNQ1 potassium channel. P51787. CHO-K1 KCNQ1, thallium flux FluxOR fluorescence; stronger effect = higher value. B-score at 10 µM. actives 0.35% (n = 310,000);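 active means fluorescence ratio B-score, a plate-corrected score, at least three library SD, with initial intensity B-score within 5 SD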
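Material: CHO-K1 cells stably expressing KCNQ1. Medium: assay buffer for compound exposure, DMSO matched across wells. Reagent: K+/Tl+ depolarizing stimulus. Compound dosing: single-concentration screen. Times: 37 °C overnight plating, 90-min dark dye load, 20-min compound pretreatment. Technique: FluxOR Tl+ flux fluorescence.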
KCNQ1 block: human KCNQ1 channel inhibition. P51787. CHO-K1 KCNQ1, FluxOR thallium flux fluorescence; stronger effect = higher value. B-score at 10 µM. actives 1.3% (n = 310,000). AID 2642;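 active means compounds whose thallium flux B-score, printed positive for inhibition, exceeds three library SD while starting fluorescence stays within three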;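 further: channel opened by potassium depolarization with thallium stimulus after 20 min compound exposure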
Kir21 block: blocks the mouse Kir2.1 inward-rectifier potassium channel. HEK293-Kir2.1, FluxOR thallium flux fluorescence; stronger effect = lower value. B-score at 10 µM. actives 0.85% (n = 310,000). AID 1672;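 active means fluorescence ratio B-score at or below minus 3 SD of library scores, with starting-brightness B-score within 2 SD, cut at about -4.2 in these data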;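 further: channel flux triggered by added potassium and thallium sulfate stimulus; B-score of peak minus minimum fluorescence over baseline after thallium stimulus; more negative B-score means stronger Kir2.1 block with less thallium influx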
Target sequence (P35561 whole entry, looked up): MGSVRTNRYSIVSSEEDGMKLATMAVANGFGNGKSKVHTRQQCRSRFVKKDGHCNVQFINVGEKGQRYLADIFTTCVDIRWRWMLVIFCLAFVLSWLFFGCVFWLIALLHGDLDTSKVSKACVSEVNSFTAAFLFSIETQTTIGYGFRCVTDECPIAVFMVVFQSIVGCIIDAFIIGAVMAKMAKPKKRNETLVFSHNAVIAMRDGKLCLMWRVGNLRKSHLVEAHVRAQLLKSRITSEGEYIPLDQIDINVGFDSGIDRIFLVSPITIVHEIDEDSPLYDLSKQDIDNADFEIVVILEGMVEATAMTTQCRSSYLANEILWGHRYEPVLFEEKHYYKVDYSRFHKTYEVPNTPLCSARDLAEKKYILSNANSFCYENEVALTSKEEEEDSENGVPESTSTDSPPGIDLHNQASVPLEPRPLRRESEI
KCNK3 inh: human KCNK3 channel inhibition, primary screen | B-score at 10 µM | O14649 | AID 602410 | actives 0.84% (n = 340,000) | CHO-KCNK3 thallium flux, FluxOR fluorescence; stronger effect = lower value;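 active means B-score under library mean minus 4 SD, starting fluorescence ratio at most library mean plus 5 SD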;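 further: more negative B-score means stronger inhibition of thallium flux through KCNK3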
hERG rescue: hERG (human) protection from proarrhythmic block | actives 0.51% (n = 310,000) | Q12809 | AID 1511 | activation (rescue from dofetilide block), less the hit threshold, % at 10 µM | CHO-hERG, FluxOR thallium flux, dofetilide IC70 present;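 active means activation above the mean of controls blocked by dofetilide plus 5 SD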;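 further: thallium influx through hERG after potassium depolarization seen as dye fluorescence rise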
Each line names hits and unclear results; the compound was inactive in the other large screens.

Cc1nn(-c2nc3ccccc3[nH]2)c(=O)c2ccccc12	none
Cn1c(=O)c2c(nc(N3CCc4ccccc4C3)n2Cc2ccc(Br)cc2)n(C)c1=O	KCNK9 block -7
CC(=O)Nc1cc(-c2nn3c(C)nnc3s2)ccc1C	none
N/C(CSc1nc(-c2ccccc2)c(-c2ccccc2)o1)=N\O	KCNK9 block -7.2, KCNQ1 block 8
O=C(c1cccs1)N1N=C(c2ccccc2)CC1c1ccccc1 (centres undefined)	KCNK9 block -7.2
CCOC(=O)c1c(NC(=O)COC(=O)c2nccnc2N)sc2c1CCC2	KCNK3 inh -11 (no result: KCNK9 block, KCNQ1 act, KCNQ1 block, Kir21 block, hERG rescue)
COc1ccc(CNC(=O)CN(C)Cc2ccc(SC)cc2)cc1	Kir21 block -6.8
Cc1nn(C)cc1/C=N/NC(=S)Nc1ccc(Cl)cc1Cl	none
Cc1noc(C)c1CSc1nnc2scc(-c3ccccc3)n12	Kir21 block -5.22
Cc1cc(/C=N/n2cnnc2)c(C)n1-c1ccc(Cl)cc1Cl	KCNQ1 act 10
O=C(NCc1ccccc1)c1ccc2c(=O)[nH]c3c(C(=O)NCC4CCCO4)sc(=S)n3c2c1 (centres undefined)	KCNQ1 block 8
Oc1ccc2ccccc2c1-c1sc(Nc2ccccc2)n[n+]1-c1ccc(F)cc1	KCNQ1 block 9
C=CCNC(=S)Nc1sc2c(c1C(=O)OCC)CC(C(C)C)OC2 (centres undefined)	KCNQ1 act 48
Cc1nc2sccc2c(=O)n1N	none
Clc1ccccc1COc1ccccc1-c1nnco1	none
CSc1ccc(Cl)c(C(=O)NCCCn2ccnc2)c1	none
COc1cc(/C=C/C(=O)c2ccc3c(c2)OCCO3)cc(Br)c1OCC(=O)N(C)C	none
COc1ncnc(OC)c1S(=O)(=O)NCc1ccccc1	none
COc1ccc(-c2nn3c(-c4ccccc4)nnc3s2)cc1	none
CN(C)S(=O)(=O)c1ccc2nnn(O)c2c1	none
O=C(CN(CC1CCCO1)C(=O)CNS(=O)(=O)c1ccc(F)cc1)NCCc1ccccc1 (centres undefined)	none
CCOc1ccc(NS(=O)(=O)c2ccc(C(=O)N3CCN(C(C)=O)CC3)cc2)cc1	none
CCOC(=O)/C(=C\Nc1ccccc1C(F)(F)F)Sc1ncc(C(F)(F)F)cc1Cl	KCNQ1 block 7
O=C(N/N=C/C(Cl)=C/c1ccccc1)c1ccccc1F	none
O=C(CN1CCOCC1)Nc1ccc(Cl)c(Cl)c1	hERG rescue 5.9
COc1ccc(C(=O)NNC(=O)CCCCC(=O)NNC(=O)c2ccc(OC)cc2)cc1	none
S=c1[nH]c2cc(-c3ccccc3)ccc2o1	KCNQ1 act 63, hERG rescue 44.7
CN(C(=O)COC(=O)CCc1c[nH]c2ccccc12)c1ccccc1	none
O=C(OCC(=O)N1CCN(C(=O)c2ccco2)CC1)c1cc(-c2ccc(Cl)c(Cl)c2Cl)nc2ccccc12	none
O=C(NC(=S)N1CCCc2ccccc21)c1ccc(Br)cc1	KCNQ1 act 16, hERG rescue 42.9
COc1cccc(OC)c1OCCOCCN1CCN(C)CC1	KCNQ1 act 19, hERG rescue 19
COc1ccccc1/C=C/C=C1\Oc2c(ccc(O)c2CN(C)C)C1=O	KCNQ1 block 10
Cc1cc(NC(=O)Nc2cccc(C(F)(F)F)c2)n(C)n1	KCNQ1 block 6
O=C(CSc1nccn1-c1ccccc1)NO	none
O=C(CN1CCOCC1)Nc1ccccc1Sc1ccccc1	Kir21 block -6.3
Fc1cc(F)c2nc(N3CCCCC3)sc2c1	hERG rescue 5.1
Cn1c(N)c(C(=O)COC(=O)c2ccc([N+](=O)[O-])o2)c(=O)n(C)c1=O	none
